First the molecules themselves.
B1: tRNA (parent)
chain: GUUCCGUUGGCGUAAUGGUAACGCGUCUCCCUCCUAAGGAGAAGACUGCGGGUUCGAGUCCCGUACGGAACG

Data on 38 variants can be found in the RNAGym collection of RNA variant scans (doi:10.1126/science.aae0568).

This sample holds only a part of the variants without activity. Bounds are passed on as bounds.

This data set covers variants of B1. Briefly: yeast fitness relative to wild type (ratio to wild type); higher = fitter; tRNA-Arg(CCU), competitive growth, 37 C, YPD. A digest of the protocol:
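Start and end populations of a pooled competition were compared by 100-nucleotide paired-end sequencing of gene amplicons. The Saccharomyces cerevisiae strains carried tRNA-Arg(CCU) gene variants at the native genomic locus, synthesised with a 3% per-site mutation rate at 69 sites, and competed in YPD at 37°C for 24 hours in six parallel replicates. Darwinian fitness relative to wild type was based on the change in genotype frequencies. Genotypes required ≥ 100 starting reads, and estimates < 0.5 were set to 0.5.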
As to GUACCGUUGGGAUAAUGGUAAUGCGUCUCCCUCCUAAGAAGAAGACUGCGGGUUCGAGUCCCGUGCGGAACG, the yeast fitness was at most 0.5. The result for GUACUGUUGGCGUGAUGGUAACGCGUCUCCCUCGUAAGGAGACGACUGCGGGUUCGAGUCCCGUACGGAACG reads at most 0.5. For the variant GUACGGUUGGCGUGAUGGUAACGAGUCUCCCUCCUAAGGAGAAGACUGCGCCUUCGAGUCCCGUACGGAACG, the yeast fitness was at most 0.5.

For GUACACUUGGUGUAGAGGUAACGCGGCUCCCUCCUAAGGAGAAGACUGCGGGUUCGAGUGUCGUACGGAACG, the yeast fitness is at most 0.5. Then GUACCGUUGGCGUAAUGGUAACGCGUCUCGCUCCUAAGGAGAAGACUGCGGGUUUGAGUCCCGUACGGAUCG, with at most 0.5; and GUACCGUUGGCGUAAUGGUAACGCGUCUCUCUCCUAAGGAGGAGACUGCGGGUUCGAGUCUCGUACGGAACG, with 0.602; and GUACCGUUGGCGUAAUGGUAACGCGUCUACCUCCUAAGGAGAAGACUGCGGGUUCGAGUCCCGUACGGAACG, with 0.653. The result for GUACCGUUGGCGUAAUGGUAACGCGUCUUCCUCCUAAGGAGAAGACUGCGGGUUCGAGUCCCGUACGGAACG reads 0.85; that for GUACGGUUGGCGGAAUGGUAACGCGUCUCCCUCCUAAGGAGAAGAGUGCGGGUUCGAGUCCGGUACGGAUCG, at most 0.5. Then GUACCGUUGGCGUAAUGGUAACGCGUGUCCUUUCUAAGGAGCAGACUGCGGGUUCGAGUCCCGUACGGAUCG, with at most 0.5.

GUACCGUUGGUGUAAUGGUAACGCGUCUCCCUCCCAAGGAGAAGACUGCGGGUUCGAGUCCCGUCCGGAACG: the yeast fitness was at most 0.5. The result for GUACGGCUGGCGUAAUGGUAACGCGUCUCCCUCCAAAGGUGAAGAGUGCGGGAUCGAGUCCCGUACGCAACG reads at most 0.5; that for GUACCGUUGGUGUAAUGGUGACGCGUCUCCCUCCUAAGGAGAAGACUGCGGGUUCGAGUCCCGUACGGAACG, 0.654; that for GUACAGUUGGCGUAAUGGUAACGCGUCUCCCUGUUAAGGAGAAGACUGCGGGUUCGAGUCGCGUACGGAACG, at most 0.5. In the case of GUACCGUUGGCGUAAUGGUAACGGGUCUACCUCCUAAGGAGAAGACUGCCGGUUCGCGUCCCGUAUGGAACG, the yeast fitness is at most 0.5. Then GUACACUUGGCGUAGAGGUAACGCGUCUCCCUCCUAAGGAGAAGACUGGGGGUUCGAGUCCCGUACGGAACG, with at most 0.5. The result for GUAUCGAUGGCGUAAUGGUAACGUGUCUCCCUCCUAAGGAGAAGACUGCGGGUUCGAGUCAGGUGCGGAACG reads at most 0.5; that for GUACCGUUGGCGUAAUGGUAACGUGUCUCCCCCCUAAGGAGAAGACUGCGGGUUCGAGUCCCGUACGGAACG, 0.513; that for GUACCGUUGGCGUAAUGGUAACGAGUCUCCCUCCUAAGGAGAAGACUGCGGGUUCGAGUCCCAAACGGAACG, at most 0.5.

On to GUACCGUUGGCGUAAUGGUAACGCGUUUCCCUCCUAAGGAGAAGACUGCGGGUUCGAGUCCCGUACUGAACG, for which the yeast fitness was determined as 0.606.

GUACCGUUGGGGUAAUGGUAACGCGUCUCCGUCCUAAGGAGAAGACUGCGGGUUCGAGUCCCGUGCGGAACG: the yeast fitness was at most 0.5.

With GUACCGUUGGUGUAAUGGUAACGCGUCUCCCUCCUAAGGAGAAGACUGCGGGUUGGAGUCCCGUCCGGAACG, the yeast fitness is at most 0.5. Then GUACGGUUGGCGUAAUGGUAACGAGUCUCUCUCCUAAGGAGAAGACUGCGGGUUCGAGUCCCGUACGGAGCG, with at most 0.5. The result for GUACGGUUGGCGUAAUGGUAACGCGUCUGCCUCCUCAGGAGAAGACUGCGGGGUCGAGUCCCGUACGGAACG reads at most 0.5. Then GUACAGUUGGCGUAAUAGUAAUGCGUCUCCCUCCUAAGGAGAAGACUGCGGGUUCGAGUCCCGUAUGGAACG, with 0.531; and GUACCGUUGGAGUAAUGGUAACGCGUCUCCCUUCUAAGGAGAAGACUGCGGGUUCGAGUCCCGUACGCAACG, with at most 0.5. For GUACCGUUGGCGUAAUGGUAACGGGUCUCCCUGCUAAGGAGAAGACUGCGGGUUUGAGUCCCGUACGGAACG, the yeast fitness was at most 0.5. The result for GUACAGUUGGCGUAAUGGUAACGCGUCUCCCUCCUAAGGAGAAGACUGCGGGUUCGAGUCCCGUACGGAACG reads 0.806; that for GUACCGUUGGCGUAAUGGUAACGAGUCUCCCUCUUAAGGAGAAGACUGCGGGUGCGAGUCCCGUACGGAACG, at most 0.5. The result for GUACCGUUGGCGUAAUGGUAAGGCGUGUCCCUCCUAAGGAGAAGACUGCGGGUUCGAGCCCUGUACGUAACG reads at most 0.5; that for GUACCGUUGGCGUAAUGGUAACGCGUGUCCCUCCUAAGGAGAAGACUGCGGGUUCGAGUCCCGUACGGCACG, at most 0.5.

With GUACCGUUGGCGUAAUGGUAACGCGUUUCCCUCCUAUGGAGAAGACUGCGGGUUCGAGUCCCGUACGGCACG, the yeast fitness is at most 0.5. Consider GUACGGUUGGCGGAAUGGUAACGCGUCUCCCUCCUAAGCAGAAGACUGCGGGUUCGAGUCCCGUACGGACCG, for which the yeast fitness was at most 0.5. Then GUACUGUUGGCGUAAUGGUAACGCGUCUCCGUCCUAAGGAGAAGACUGCGGGUUCGGGUCCCGUACGGAACG, with at most 0.5; and GUACCGUUGGCGUAAUGGUAACGGGUCUACCUCCUAAGGAGAAGACUGCCGGUUCGCGUCCCGUACGGAACG, with at most 0.5; and GUACUGUUGGCGUAAUGGUAACGCGUCUCCCUCCUAAGGAGGAGAGUGCGGGUUCGAGUCCCGUACGGAACG, with at most 0.5.

Regarding GUAUCGUAGACGUAAUGGUAGCGCGUCUCCCUCCUAAGGAGAAGACUGGGGGUUCGGGUCCCGUACUGAACG, the yeast fitness came out at 0.655. Then GUAUCGAUGGCGUAAUGGUAACGUGUCUCCCUCCUAAGGAGAAGACUGCGGGUUCGAGUCCCGUACGGAUCG, with at most 0.5.
